Experimental data collected from several papers.
Protocols differ between the studies behind these lines.
Target: Inhibitor of nuclear factor kappa-B kinase subunit epsilon (IKBKE, Homo sapiens, UniProt Q14164)
Residues used in one study (Q14164 1-716): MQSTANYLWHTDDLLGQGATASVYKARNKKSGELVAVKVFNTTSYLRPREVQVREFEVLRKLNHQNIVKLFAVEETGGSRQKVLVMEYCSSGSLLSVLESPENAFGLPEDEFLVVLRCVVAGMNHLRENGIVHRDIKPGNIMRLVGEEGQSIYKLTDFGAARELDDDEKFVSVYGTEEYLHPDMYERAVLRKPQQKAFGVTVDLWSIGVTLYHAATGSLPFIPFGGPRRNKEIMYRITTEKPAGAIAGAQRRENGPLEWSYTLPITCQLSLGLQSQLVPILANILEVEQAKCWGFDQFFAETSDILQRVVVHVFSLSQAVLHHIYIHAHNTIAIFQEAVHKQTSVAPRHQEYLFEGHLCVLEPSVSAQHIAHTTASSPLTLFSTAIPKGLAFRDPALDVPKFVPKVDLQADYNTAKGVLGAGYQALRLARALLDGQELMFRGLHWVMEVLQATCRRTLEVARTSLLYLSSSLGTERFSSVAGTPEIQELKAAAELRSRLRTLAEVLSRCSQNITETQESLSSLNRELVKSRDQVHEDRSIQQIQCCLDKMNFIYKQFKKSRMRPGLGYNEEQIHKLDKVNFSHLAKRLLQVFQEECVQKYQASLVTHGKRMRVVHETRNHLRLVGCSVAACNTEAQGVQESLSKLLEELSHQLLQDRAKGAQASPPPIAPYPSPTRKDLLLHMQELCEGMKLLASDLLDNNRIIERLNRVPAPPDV

| Compound | assay | setting | remaining binding [%] |
| --- | --- | --- | --- |
| N[C@H]1CCN(c2nccc(-c3cnn4ncccc34)n2)C1 | binding | 1 µM | 91 |
| Nc1ncc2c(n1)-c1c([nH]c3ccc(C#CC4CC4)cc13)CCCC2 | binding, competition with immobilised ligand | 1 µM | 83 |
| O=C(c1ccc(Nc2ncc(Cl)c(-c3ccc(Cl)s3)n2)cc1)N1CCC(N2CCCC2)CC1 | binding, competition with immobilised ligand | 1 µM | 7.7 |
| O=C(NCc1ncc(C(F)(F)F)cc1Cl)c1ccc2c(c1)C1(CCS(=O)(=O)CC1)[C@H](C1CC1)N2S(=O)(=O)c1ccc(F)cc1 | cell-free assay, competition with immobilised ligand | 1 µM | 77 |
| O=C(NCCCN1CCOCC1)c1ccc(Nc2ncc(Cl)c(-c3ccc(Cl)s3)n2)cc1 | binding, competition with immobilised ligand | 1 µM | 52 |
| CCS(=O)(=O)c1cc2cc(C[C@@](O)(CC(C)(C)c3ccc(F)cc3C(N)=O)C(F)(F)F)[nH]c2cn1 | cell-free assay, competition with immobilised ligand | 1 µM | 83 |
| Cc1cnn2ncc(-c3ccnc(N(C)C)n3)c2c1 | binding | 1 µM | 96 |
| COc1ncc2cc3ccccc3nc2c1C#N | cell-free assay, competition with immobilised ligand | 5 µM | 97 |
| CCN1CCN(Cc2ccc(C(=O)Nc3ccc(C)c(Oc4ccc5c(c4)CC(=O)N5)c3)cc2C(F)(F)F)CC1 | binding, competition with immobilised ligand | 1 µM | 100 |
| CO[C@H]1CC[C@H](CNc2ccc(S(=O)(=O)NC(=O)c3ccc(N4CCN(CC5=C(c6ccc(Cl)cc6)CC(C)(C)CC5)CC4)cc3Oc3cnc4[nH]ccc4c3)cc2[N+](=O)[O-])CC1 | cell-free assay, competition with immobilised ligand | 1 µM | 100 |
| O=C(NCC1CCOCC1)c1n[nH]cc1NC(=O)c1c(F)cccc1F | binding, competition with immobilised ligand | 1 µM | 81 |
| c1cncc(-c2cccc(Nc3nccc(NC4CCCCC4)n3)c2)c1 | binding, competition with immobilised ligand | 10 µM | 41 |
| C[C@@H]1CCN(c2nccc(-c3cnn4ncccc34)n2)C1 | binding | 1 µM | 82 |
| CC1=C(C#N)[C@@H](c2ccc3[nH]nc(C)c3c2)C(C#N)=C(c2ccc(Cl)cc2)N1 | cell-free assay, competition with immobilised ligand | 1 µM | 100 |
| COc1cnc(Nc2cccc(S(N)(=O)=O)c2)nc1N1CCN(c2ccccc2)CC1 | binding, competition with immobilised ligand | 1 µM | 57 |
| CN(c1nccc(-c2cnn3ncccc23)n1)C1CC1 | binding | 1 µM | 100 |
| O=C(c1ccc(Nc2nccc(-c3cc4ccccc4s3)n2)cc1)N1CCC(N2CCCC2)CC1 | binding, competition with immobilised ligand | 1 µM | 31 |
| CNC(=O)Nc1ccc2c(c1)CC[C@@]21OC(=O)N(CC(=O)N(Cc2ccc(F)cc2)[C@@H](C)C(F)(F)F)C1=O | cell-free assay, competition with immobilised ligand | 1 µM | 51 |
| CN(C)c1ncc(F)c(-c2cnn3ncccc23)n1 | binding | 1 µM | 99 |
| CCC(=O)N[C@@H]1CC[C@H](C(=O)N(C)c2ccc(-c3nc4ccccc4o3)cc2)C1 | cell-free assay, competition with immobilised ligand | 1 µM | 60 |
| CN(CCCC(F)(F)F)c1nccc(-c2cnn3ncccc23)n1 | binding | 1 µM | 100 |
